Reference: ChEMBL document CHEMBL3627647, “Antibacterial properties of 3-(phenylsulfonyl)-2-pyrazinecarbonitrile” (Bioorg Med Chem Lett, 2015)
In brackets after ≈: the same amount, converted by molar mass. Activity calls are given as the source filed them. No cut-off for these calls is given here. Peptide text beside a SMILES is read from it. * marks the point of attachment. βNA = c1ccc2cc(N*)ccc2c1

What was measured:
[1] = test system: Klebsiella pneumoniae; experiment: Antibacterial activity against Klebsiella pneumoniae ATCC 77326 after overnight incubation by microplate checkerbroad assay in presence of PSPC; format: functional, organism-based
Method in brief: (§1)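 Microplate checkerboard: PSPC at final 1–64 µg/mL crossed with polymyxin B at final 0.063–64 µg/mL; minimum growth-inhibiting concentrations alone and in combination determined and used to calculate FIC index.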

[2] = test system: Acinetobacter baumannii; experiment: Antibacterial activity against Acinetobacter baumannii ATCC 17978 after overnight incubation by microplate checkerbroad assay in presence of PSPC; format: functional, organism-based
Method in brief: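 Checkerboard microplate growth inhibition. PSPC at final 1–64 µg/mL combined with polymyxin B at final 0.063–64 µg/mL. The lowest concentrations inhibiting growth alone and in combination were used to calculate the FIC index.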

[3] = test system: Pseudomonas aeruginosa; experiment: Antibacterial activity against Pseudomonas aeruginosa PA14 after overnight incubation by broth microdilution method; format: functional
[4] = test system: Klebsiella pneumoniae; experiment: Antibacterial activity against Klebsiella pneumoniae ATCC 77326 after overnight incubation by broth microdilution method; format: functional
[5] = test system: Acinetobacter baumannii; experiment: Antibacterial activity against Acinetobacter baumannii ATCC 17978 after overnight incubation by broth microdilution method; format: functional
[6] = test system: Enterobacter sp.; experiment: Antibacterial activity against Enterobacter sp. KCTC 2625 after overnight incubation by broth microdilution method; format: functional
[7] = test system: Acinetobacter baumannii; experiment: Antibacterial activity against Acinetobacter baumannii ATCC 17978 assessed as growth inhibition at 64 ug/ml after overnight incubation by broth microdilution method; format: functional, organism-based
[8] = test system: Pseudomonas aeruginosa; experiment: Antibacterial activity against Pseudomonas aeruginosa PA14 assessed as growth inhibition at 64 ug/ml after overnight incubation by broth microdilution method; format: functional, organism-based
[9] = test system: Klebsiella pneumoniae; experiment: Antibacterial activity against Klebsiella pneumoniae ATCC 77326 assessed as growth inhibition at 64 ug/ml after overnight incubation by broth microdilution method; format: functional, organism-based
[10] = test system: Enterobacter sp.; experiment: Antibacterial activity against Enterobacter sp. KCTC 2625 assessed as growth inhibition at 64 ug/ml after overnight incubation by broth microdilution method; format: functional, organism-based
[11] = test system: Enterococcus faecium; experiment: Antibacterial activity against Enterococcus faecium E007 after overnight incubation by broth microdilution method; format: functional
[12] = test system: Staphylococcus aureus; experiment: Antibacterial activity against methicillin-resistant Staphylococcus aureus MW2 after overnight incubation by broth microdilution method; format: functional
Method in brief: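 Broth microdilution MIC against MRSA MW2 in Müller-Hinton broth.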

[13] = test system: Staphylococcus aureus; experiment: Antibacterial activity against methicillin-resistant Staphylococcus aureus MW2 infected in young adult stage of Caenorhabditis elegans glp-4(bn2);sek-1 (km4) assessed as prolongation of survival at 50 ug/ml after 5 days by Sytox Orange staining-based bright field microscopic analysis relative to control; format: functional; settings: MW2, 120 h
Method in brief: (§2)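 Young adult C. elegans glp-4(bn2);sek-1(km4) co-inoculated in 384-well plates with MRSA MW2 and 2-fold serial dilutions (0.78–100 µg/mL). DMSO ≤1%; 1% DMSO was the negative control and vancomycin the positive control. Dead worms were stained with Sytox Orange and imaged with brightfield. Survival = fraction of worm area not fluorescent.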

[14] = test system: Staphylococcus aureus; experiment: Antibacterial activity against methicillin-resistant Staphylococcus aureus MW2 infected in young adult stage of Caenorhabditis elegans glp-4(bn2);sek-1 (km4) assessed as prolongation of survival at 0.78 to 25 ug/ml after 5 days by Sytox Orange staining-based bright field microscopic analysis relative to control; format: functional; method in brief: as §2
[15] = test system: Staphylococcus aureus; experiment: Antibacterial activity against methicillin-resistant Staphylococcus aureus MW2 infected in young adult stage of Caenorhabditis elegans glp-4(bn2);sek-1 (km4) assessed as prolongation of survival at 100 ug/ml after 5 days by Sytox Orange staining-based bright field microscopic analysis relative to control; format: functional; settings: MW2, 120 h; method in brief: as §2
[16] = test system: Pseudomonas aeruginosa; experiment: Antibacterial activity against Pseudomonas aeruginosa PA14 after overnight incubation by broth microdilution method in presence of 64 ug/ml efflux pump inhibitor PAbetaN; format: functional
[17] = test system: Klebsiella pneumoniae; experiment: Antibacterial activity against Klebsiella pneumoniae ATCC 77326 after overnight incubation by microplate checkerbroad assay in presence of polymyxin B; format: functional; method in brief: as §1
[18] = test system: Staphylococcus aureus; experiment: Ratio of MIC for methicillin-resistant Staphylococcus aureus MW2 to MEC for methicillin-resistant Staphylococcus aureus MW2 infected in young adult stage of Caenorhabditis elegans glp-4(bn2);sek-1 (km4); format: functional
Method in brief: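 The MW2 MIC was measured in Müller-Hinton broth. For the MEC, young adult glp-4(bn2);sek-1(km4) worms were co-inoculated with MW2 in 384-well plates with 2-fold dilutions (0.78–100 µg/mL), with DMSO at or below 1%. Dead worms were stained with Sytox Orange. Survival was taken as […] per well.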

[19] = test system: Acinetobacter baumannii; experiment: Antibacterial activity against Acinetobacter baumannii ATCC 17978 after overnight incubation by broth microdilution method in presence of 64 ug/ml efflux pump inhibitor PAbetaN; format: functional
[20] = test system: Staphylococcus aureus; experiment: Antibacterial activity against methicillin-resistant Staphylococcus aureus MW2 infected in young adult stage of Caenorhabditis elegans glp-4(bn2);sek-1 (km4) assessed as prolongation of survival after 5 days by Sytox Orange staining-based bright field microscopic analysis; format: functional; settings: MW2, 120 h, read-out: MEC; method in brief: as §2
[21] = test system: Klebsiella pneumoniae; experiment: Antibacterial activity against Klebsiella pneumoniae ATCC 77326 after overnight incubation by broth microdilution method in presence of 64 ug/ml efflux pump inhibitor PAbetaN; format: functional
[22] = test system: Enterobacter sp.; experiment: Ratio of MIC for Enterobacter sp. KCTC 2625 in absence of 64 ug/ml efflux pump inhibitor PAbetaN to MIC for Enterobacter sp. KCTC 2625 in presence of 64 ug/ml efflux pump inhibitor PAbetaN; format: functional
[23] = test system: Pseudomonas aeruginosa; experiment: Ratio of MIC for Pseudomonas aeruginosa PA14 in absence of 64 ug/ml efflux pump inhibitor PAbetaN to MIC for Pseudomonas aeruginosa PA14 in presence of 64 ug/ml efflux pump inhibitor PAbetaN; format: functional
[24] = test system: Acinetobacter baumannii; experiment: Ratio of MIC for Acinetobacter baumannii ATCC 17978 in absence of 64 ug/ml efflux pump inhibitor PAbetaN to MIC for Acinetobacter baumannii ATCC 17978 in presence of 64 ug/ml efflux pump inhibitor PAbetaN; format: functional
[25] = test system: Staphylococcus aureus; experiment: Bactericidal activity against methicillin-resistant Staphylococcus aureus MW2 at 40 ug/ml measured for 4 hrs by time-kill assay; format: functional
[26] = test system: Staphylococcus aureus; experiment: Ratio of MBC to MIC for methicillin-resistant Staphylococcus aureus MW2; format: functional
[27] = Toxicity in HEK293 cells assessed as cell survival rate up to 2 ug/ml after 24 hrs by WST-1 assay relative to control; format: cell-based; settings: human, read-out: Survival
Method in brief: (§3)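 HEK-293 cells treated with serial dilutions (1–64 µg/mL); rotenone as positive control. Viability read spectrophotometrically from conversion of WST-1 to formazan.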

[28] = Hemolytic activity in sheep erythrocytes at 0.063 to 64 ug/ml after 1 hr; format: ADME, cell-based, Ovis aries; settings: erythrocyte
Method in brief: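 Sheep red blood cells exposed 1 hour to serial dilutions (0.063–64 µg/ml); Triton X-100 at 0.001–1% as positive control; hemolysis scored visually and confirmed by absorbance at 540 nm.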

[29] = test system: HEK293; experiment: Toxicity in HEK293 cells assessed as decrease in cell survival rate after 24 hrs by WST-1 assay; format: cell-based; settings: human, hek293, 24 h
Method in brief: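 HEK-293 cells treated with serial dilutions over 1–64 µg/mL; rotenone as positive control; viability read spectrophotometrically from WST-1 conversion to formazan by viable cells.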

[30] = test system: Klebsiella pneumoniae; experiment: Ratio of MIC for Klebsiella pneumoniae ATCC 77326 in absence of 64 ug/ml efflux pump inhibitor PAbetaN to MIC for Klebsiella pneumoniae ATCC 77326 in presence of 64 ug/ml efflux pump inhibitor PAbetaN; format: functional
[31] = test system: Caenorhabditis elegans; experiment: Toxicity in Caenorhabditis elegans glp-4(bn2);sek-1 (km4) after 5 days by Sytox Orange staining-based bright field microscopic analysis; format: organism-based; settings: in vivo, 120 h
Method in brief: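 Young adult C. elegans glp-4(bn2);sek-1(km4) co-inoculated in 384-well plates with MRSA strain MW2 and 2-fold serial dilutions (0.78–100 µg/mL), DMSO ≤1%; dead worms stained with Sytox Orange, survival from fluorescent worm area relative to total worm area.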

[32] = test system: HEK293; experiment: Toxicity in HEK293 cells assessed as mortality rate at 4 ug/ml after 24 hrs by WST-1 assay relative to control; format: cell-based; settings: human, hek293, 24 h; method in brief: as §3
[33] = test system: Enterobacter sp.; experiment: Antibacterial activity against Enterobacter sp. KCTC 2625 after overnight incubation by broth microdilution method in presence of 64 ug/ml efflux pump inhibitor PAbetaN; format: functional
[34] = test system: Acinetobacter baumannii; experiment: Antibacterial activity against Acinetobacter baumannii ATCC 17978 after overnight incubation by microplate checkerbroad assay in presence of polymyxin B; format: functional; method in brief: as §1
[35] = test system: Staphylococcus aureus; experiment: Bactericidal activity against methicillin-resistant Staphylococcus aureus MW2 after overnight incubation; format: functional
[36] = Toxicity in HEK293 cells assessed as cell survival rate at 64 ug/ml after 24 hrs by WST-1 assay relative to control; format: cell-based; settings: human, read-out: Survival; method in brief: as §3

## POLYMYXIN B
[1]
  MIC: 2 µg/mL
[2]
  MIC: 0.125 µg/mL
[3]
  MIC: 2 µg/mL
[4]
  MIC: 16 µg/mL
[5]
  MIC: 0.5 µg/mL
[6]
  MIC: 32 µg/mL

## N=C(N)NCCC[C@H](NC(=O)[C@@H](N)Cc1ccccc1)C(=O)Nc1ccc2ccccc2c1 (H-Phe-Arg-βNA)
[7]
  growth inhibition (GI): inactive
[8]
  growth inhibition (GI): inactive
[9]
  growth inhibition (GI): inactive
[10]
  growth inhibition (GI): inactive

## N#Cc1nccnc1[S+]([O-])c1ccccc1 (stereo not drawn)
[11]
  MIC: 8 µg/mL (≈ 34.9 µM)
[3]
  MIC: > 64 µg/mL
[12]
  MIC: 4 µg/mL (≈ 17.4 µM)
[4]
  MIC: 64 µg/mL (≈ 279 µM)
[5]
  MIC: 32 µg/mL (≈ 140 µM)
[6]
  MIC: > 64 µg/mL

## N#Cc1nccnc1Sc1ccccc1
[11]
  MIC: > 64 µg/mL
[3]
  MIC: > 64 µg/mL
[12]
  MIC: > 64 µg/mL
[4]
  MIC: > 64 µg/mL
[5]
  MIC: > 64 µg/mL
[6]
  MIC: > 64 µg/mL

## CN[C@H](CC(C)C)C(=O)N[C@H]1C(=O)N[C@@H](CC(N)=O)C(=O)N[C@H]2C(=O)N[C@H]3C(=O)N[C@H](C(=O)N[C@H](C(=O)O)c4cc(O)cc(O)c4-c4cc3ccc4O)[C@H](O)c3ccc(c(Cl)c3)Oc3cc2cc(c3O[C@@H]2O[C@H](CO)[C@@H](O)[C@H](O)[C@H]2O[C@H]2C[C@](C)(N)[C@H](O)[C@H](C)O2)Oc2ccc(cc2Cl)[C@H]1O [VANCOMYCIN]
[11]
  MIC: 4 µg/mL (≈ 2.76 µM)
[13]
  survival at 50 µg/mL: > 97%
[14]
  Survival: >90%
[15]
  survival at 100 µg/mL: > 97%

## N#Cc1nccnc1S(=O)(=O)c1ccccc1
[16]
  MIC: 16 µg/mL
[11]
  MIC: 8 µg/mL (≈ 32.6 µM)
[13]
  survival at 50 µg/mL: 46%
[17]
  fractional inhibitory concentration index (FICI): 0.141
[17]; Klebsiella pneumoniae, ATCC 77326
  MIC: 1 µg/mL
[18]
  Ratio: >=5
[19]
  MIC: 4 µg/mL
[20]
  minimal effective concentration: ≤ 0.78 µg/mL
[14]
  Survival: >90%
[3]
  MIC: > 64 µg/mL
[21]
  MIC: 8 µg/mL
[22]
  Ratio: >8
[12]
  MIC: 4 µg/mL (≈ 16.3 µM)
[23]
  Ratio: >4
[24]
  Ratio: 8
[25]
  Activity: 100%
[4]
  MIC: 64 µg/mL (≈ 261 µM)
[5]
  MIC: 32 µg/mL (≈ 130 µM)
[26]
  Ratio: 4
[27]
  viability at 24 h: 90%
[28]
  Activity: Non-toxic
[29]
  Activity: Dose-dependent effect
[30]
  Ratio: 8
[15]
  survival at 100 µg/mL: 16%
[31]
  Activity: Dose-dependent effect
[6]
  MIC: > 64 µg/mL
[32]
  mortality: 69%
[33]
  MIC: 8 µg/mL
[34]
  fractional inhibitory concentration index (FICI): 0.375
[34]; Acinetobacter baumannii, ATCC 17978
  MIC: 4 µg/mL
[35]
  MBC: 16 µg/mL (≈ 65.2 µM)
[36]
  viability at 24 h, 64 ug/ml: 8.5%
